According to ChEMBL document CHEMBL4251737, “Imidazo[2,1-b]benzothiazol Derivatives as Potential Allosteric Inhibitors of the Glucocorticoid Receptor” (ACS Med Chem Lett, 2018):
Values joined by “and” are separate entries in the source; they are usually repeats but may differ in a detail not shown here. Identical values can stand only once. Active and inactive are the calls of the source. The rule behind the calls is not given here.

Tests used:
[1] = target: T1, Glucocorticoid receptor (Homo sapiens) (UniProt P04150); assay: Transactivation of GCR (unknown origin) expressed in human fibrosarcoma cells at 0.1 uM after 6 hrs by luciferase reporter gene assay; assay type: cell-based
T1 sequence (whole entry): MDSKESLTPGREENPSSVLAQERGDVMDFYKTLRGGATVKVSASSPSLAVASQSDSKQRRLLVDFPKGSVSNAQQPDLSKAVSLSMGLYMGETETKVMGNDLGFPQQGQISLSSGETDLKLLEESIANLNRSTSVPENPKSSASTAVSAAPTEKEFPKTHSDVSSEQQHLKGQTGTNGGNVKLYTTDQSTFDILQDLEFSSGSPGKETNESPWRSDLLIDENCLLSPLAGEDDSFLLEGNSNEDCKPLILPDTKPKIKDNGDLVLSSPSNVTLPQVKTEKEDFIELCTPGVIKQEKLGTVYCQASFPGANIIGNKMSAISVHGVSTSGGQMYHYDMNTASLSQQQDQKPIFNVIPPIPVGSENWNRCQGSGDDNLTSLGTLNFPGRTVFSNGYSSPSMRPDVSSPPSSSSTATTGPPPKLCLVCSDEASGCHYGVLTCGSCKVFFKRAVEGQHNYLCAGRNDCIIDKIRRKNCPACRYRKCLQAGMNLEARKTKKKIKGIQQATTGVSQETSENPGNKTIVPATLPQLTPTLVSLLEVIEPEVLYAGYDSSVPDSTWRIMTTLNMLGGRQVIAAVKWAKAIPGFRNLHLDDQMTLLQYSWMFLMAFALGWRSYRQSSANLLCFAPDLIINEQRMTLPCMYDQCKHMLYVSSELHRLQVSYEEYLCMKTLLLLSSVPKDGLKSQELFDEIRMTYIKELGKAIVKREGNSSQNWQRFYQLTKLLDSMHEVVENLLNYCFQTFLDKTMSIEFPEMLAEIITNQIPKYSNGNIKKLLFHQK
Outline: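 GCR luciferase reporter run with single compound at 0.1 µM to probe agonism; reference agonist DEX at 1 µM.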

[2] = target: T1, Glucocorticoid receptor (Homo sapiens); assay: Transrepression of GCR (unknown origin) expressed in human fibrosarcoma cells assessed as inhibition of DEX-induced GCR activation at 0.1 uM after 6 hrs by luciferase reporter gene assay relative to DEX; values are per cent of control
[3] = Solubility of the compound in water; assay type: physicochemical; conditions: buffer
[4] = tested on: HeLa; assay: Cytotoxicity against human HeLa cells after 72 hrs by MTT assay; assay type: cell-based
Outline: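 HeLa cells exposed 72 h in complete medium to 0.4, 2, 10, 50 and 250 µM; viability read by MTT. Means ± SE of 3 independent experiments run in triplicate.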

[5] = tested on: HeLa; assay: Down regulation of GCRalpha expression in human HeLa cells at 0.4 uM after 24 hrs by Taqman-based real-time PCR analysis relative to control; assay type: functional
Outline: (§1)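 GCR transcripts quantified in HeLa cells after 24 h treatment at 0.4 and 2 µM. Means ± SD of 3 independent experiments; compared by one-way ANOVA.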

[6] = tested on: HeLa; assay: Down regulation of GCRalpha expression in human HeLa cells at 2 uM after 24 hrs by Taqman-based real-time PCR analysis relative to control; assay type: functional, cell-based; outline: as §1
[7] = target: T1, Glucocorticoid receptor (Homo sapiens); assay: Transrepression of GCR in human HeLa cells assessed as down regulation of GILZ mRNA expression at 0.4 uM after 24 hrs by Taqman-based real-time PCR analysis; assay type: cell-based
Outline: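 GILZ expression measured in HeLa cells after 24 h treatment at 0.4 and 2 µM, relative to untreated cells.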

[8] = target: T1, Glucocorticoid receptor (Homo sapiens); assay: Transrepression of GCR (unknown origin) expressed in human fibrosarcoma cells assessed as suppression of TNF-induced NFkappaB activity at 1 uM pretreated for 2 hrs followed by TNF addition after 4 hrs by luciferase reporter gene assay relative to control; assay type: cell-based
Outline: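 Cells pretreated 2 h with compound alone, then TNF added and combination treatment continued 4 h; NF-kB luciferase reporter activity measured.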

[9] = target: T1, Glucocorticoid receptor (Homo sapiens); assay: Transrepression of GCR in human HeLa cells assessed as suppression of DEX-induced GILZ mRNA expression at 0.4 to 2 uM after 24 hrs by Taqman-based real-time PCR analysis; assay type: cell-based
Outline: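 HeLa cells treated 24 h with DEX alone (0.1 µM) or DEX plus compound; GILZ transcription measured. RU486 plus DEX served as competitive-antagonist control.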

Activity [1]	residual activity [2]	Activity [7]	Structure (SMILES)	EC50 [4] [µM]	other results
inactive	23%	–	Nc1ccc(-c2cn3c(n2)sc2ccccc23)cc1	–	–
inactive	23% and 35%	–	Cl.NCc1ccc(-c2cn3c4c(sc3n2)CCCC4)cc1	–	solubility [3]: Soluble
–	–	–	Cl.NCc1ccc(-c2cn3c(n2)sc2ccccc23)cc1	–	solubility [3]: Soluble
inactive	34%	–	OCc1ccc(-c2cn3c(n2)sc2ccccc23)cc1	–	–
–	–	Active	N#Cc1ccc(-c2cn3c4c(sc3n2)C(=O)CCC4)cc1	16	Activity [5]: Active; Activity [6]: inactive
inactive	20%	–	Brc1ccc(-c2cn3c(n2)sc2ccccc23)cc1	–	–
inactive	25%	–	CCn1c2ccccc2n2cc(-c3ccc(C#N)cc3)nc12	–	–
–	–	Active	COC(=O)c1ccc(-c2cn3c4c(sc3n2)CCCC4)cc1	7.7	Activity [5]: Active; Activity [6]: inactive
inactive	18%	Active	N#Cc1ccc(-c2cn3c4c(sc3n2)CCCC4)cc1	1.7	Activity [8]: 76%; Activity [9]: inactive
–	–	Active	O=C(O)c1ccc(-c2cn3c4c(sc3n2)CCCC4)cc1	170	Activity [5]: 50%; Activity [6]: inactive
inactive	–	Active	NCc1ccc(-c2cn3c(n2)sc2ccccc23)cc1 [listing 1 of 2 here]	–	Activity [9]: inactive
inactive	30%	–	Cc1ccc(-c2cn3c(n2)sc2ccccc23)cc1	–	–
–	–	–	NCc1ccc(-c2cn3c(n2)sc2ccccc23)cc1 [listing 2 of 2 here]	3.6	–
